# Key:
# Human betaherpesvirus 5 [1] = experiment: Antiviral activity against HCMV Davis in HEL cells assessed as reduction of virus-induced cytopathogenicity after 7 days; assay type: functional, organism-based; conditions: Human betaherpesvirus 5, Davis, 168 h
# Procedure, shortened: (§1)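 Confluent HEL fibroblasts were infected with strain AD-169 or Davis at 100 PFU/well. After 2 h, residual virus was removed and medium with serial compound concentrations was added, in duplicate. Plates were held 7 days at 37 °C, fixed with ethanol, and scored microscopically for virus-induced cytopathicity. EC50 is the concentration reducing cytopathicity by 50%.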
# Human betaherpesvirus 5 [2] = experiment: Antiviral activity against HCMV AD169 in HEL cells assessed as reduction of virus-induced cytopathogenicity after 7 days; assay type: functional, organism-based; conditions: Human betaherpesvirus 5, AD169, HEL, 168 h; procedure, shortened: as §1
# [3] = Cytotoxicity against HEL cells assessed as alteration in cell morphology after 3 days; assay type: cell-based; conditions: human
# Procedure, shortened: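 Minimum cytotoxic concentration: the lowest compound concentration causing a microscopically detectable alteration of HEL cell morphology.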
# [4] = Cytotoxicity against HEL cells assessed as reduction in cell growth after 3 days; assay type: cell-based; conditions: human
# Procedure, shortened: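 HEL cells were seeded at 5 × 10³ cells/well and allowed to proliferate for 24 h. Compound-containing medium was then added at several concentrations for 3 days at 37 °C. Cells were counted with a Coulter counter. CC50, the concentration reducing cell growth by 50% versus untreated controls, was read from plots of cell number (% of control) against concentration.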
# Human betaherpesvirus 5 [5] = experiment: Antiviral activity against ganciclovir-resistant HCMV with DNA polymerase mutant in HEL cells assessed as reduction of virus-induced cytopathogenicity; assay type: functional, organism-based; conditions: Human betaherpesvirus 5, HEL
# Procedure, shortened: (§2)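 Resistant mutants raised in vitro by serial passage of HCMV AD-169 under rising drug concentrations. Confluent HEL fibroblasts infected at 100 PFU/well for 2 h, then the inoculum was removed. Cells were kept with serial compound concentrations in duplicate for 7 days at 37 °C. After ethanol fixation, cytopathicity was scored microscopically. EC50 is the concentration halving virus-induced cytopathicity.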
# Human betaherpesvirus 5 [6] = experiment: Antiviral activity against (S)-3-hydroxy-2-phosphonomethoxypropyl cytosine-resistant HCMV with DNA polymerase mutant in HEL cells assessed as reduction of virus-induced cytopathogenicity; assay type: functional, organism-based; conditions: Human betaherpesvirus 5, HEL; procedure, shortened: as §2
# Human betaherpesvirus 5 [7] = experiment: Antiviral activity against (S)-3-hydroxy-2-phosphonomethoxypropyl adenine-resistant HCMV with DNA polymerase mutant in HEL cells assessed as reduction of virus-induced cytopathogenicity; assay type: functional, organism-based; conditions: Human betaherpesvirus 5, HEL; procedure, shortened: as §2
# Human betaherpesvirus 5 [8] = experiment: Antiviral activity against foscarnet-resistant HCMV with DNA polymerase mutant in HEL cells assessed as reduction of virus-induced cytopathogenicity; assay type: functional, organism-based; conditions: Human betaherpesvirus 5, HEL; procedure, shortened: as §2
# Human betaherpesvirus 5 [9] = experiment: Antiviral activity against acyclovir-resistant HCMV with DNA polymerase mutant in HEL cells assessed as reduction of virus-induced cytopathogenicity; assay type: functional, organism-based; conditions: Human betaherpesvirus 5, HEL; procedure, shortened: as §2
# Human betaherpesvirus 5 [10] = experiment: Antiviral activity against HCMV 6 with […] mutation in HEL cells assessed as reduction of virus-induced cytopathogenicity; assay type: functional, organism-based; conditions: Human betaherpesvirus 5, HEL
# Procedure, shortened: (§3)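 Drug-resistant HCMV clinical isolates from immunocompromised patients, carrying UL97 and/or DNA polymerase mutations. Confluent HEL fibroblasts infected at 100 PFU/well for 2 h, then residual virus was removed. Medium with serial compound concentrations added in duplicate for 7 days at 37 °C. After ethanol fixation, cytopathicity was scored microscopically. EC50 is the concentration reducing cytopathicity by 50%.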
# Human betaherpesvirus 5 [11] = experiment: Antiviral activity against HCMV 521 with […] and DNA polymerase mutation in HEL cells assessed as reduction of virus-induced cytopathogenicity; assay type: functional, organism-based; conditions: Human betaherpesvirus 5, HEL; procedure, shortened: as §3
# Human betaherpesvirus 5 [12] = experiment: Antiviral activity against HCMV 530 with […] and DNA polymerase mutation in HEL cells assessed as reduction of virus-induced cytopathogenicity; assay type: functional, organism-based; conditions: Human betaherpesvirus 5, HEL; procedure, shortened: as §3
Structure (SMILES),EC50 (Human betaherpesvirus 5 [1]),EC50 (Human betaherpesvirus 5 [2]),MCC at 72 h [3],CC50 at 72 h [4],EC50 (Human betaherpesvirus 5 [5]),EC50 (Human betaherpesvirus 5 [6]),EC50 (Human betaherpesvirus 5 [7]),EC50 (Human betaherpesvirus 5 [8]),EC50 (Human betaherpesvirus 5 [9]),EC50 (Human betaherpesvirus 5 [10]),EC50 (Human betaherpesvirus 5 [11]),EC50 (Human betaherpesvirus 5 [12])
Cc1cn([C@@H]2O[C@H](CO[Si](C)(C)C(C)(C)C)[C@@]3(OS(=O)(=O)C=C3NC(=O)NCc3ccccc3)[C@H]2O[Si](C)(C)C(C)(C)C)c(=O)n(C)c1=O,1.1 µM,1.3 µM,4 µM,4.1 µM,–,–,–,–,–,–,–,–
CCOC(=O)NC(=O)NC1=CS(=O)(=O)O[C@@]12[C@@H](CO[Si](C)(C)C(C)(C)C)O[C@@H](n1cc(C)c(=O)n(C)c1=O)[C@@H]2O[Si](C)(C)C(C)(C)C,2.8 µM,2.3 µM,10 µM,14 µM,–,–,–,–,–,–,–,–
Nc1ncnc2c1ncn2C[C@@H](CO)OCP(=O)(O)O,–,–,–,–,2 µg/mL,3.3 µg/mL,6.2 µg/mL,0.11 µg/mL,0.081 µg/mL,0.91 µg/mL,2.3 µg/mL,1.2 µg/mL
Cc1cn([C@@H]2O[C@H](CO)[C@@]3(OS(=O)(=O)C=C3NC(=O)NC(=O)c3ccccc3)[C@H]2O[Si](C)(C)C(C)(C)C)c(=O)n(C)c1=O,> 4 µM,> 4 µM,20 µM,16 µM,–,–,–,–,–,–,–,–
Nc1nc(N)c2ncn(CCOCP(=O)(O)O)c2n1 [PMEDAP],–,–,–,–,1.6 µg/mL,5.2 µg/mL,2.8 µg/mL,44 µg/mL,38 µg/mL,26 µg/mL,6.7 µg/mL,12 µg/mL
Cc1cn([C@@H]2O[C@H](CO)[C@@]3(OS(=O)(=O)C=C3NC(=O)NC(=O)c3ccccc3)[C@H]2O)c(=O)n(C)c1=O,> 100 µM,> 100 µM,100 µM,> 50 µM,–,–,–,–,–,–,–,–
CC(=O)O[C@H]1[C@H](n2cc(C)c(=O)n(C)c2=O)O[C@H](COC(=O)c2ccccc2)[C@@]12OS(=O)(=O)C=C2NC(=O)NC(=O)c1ccccc1,> 100 µM,> 100 µM,> 100 µM,> 100 µM,–,–,–,–,–,–,–,–
CC(C)(C)[Si](C)(C)OCCC1(CO[Si](C)(C)C(C)(C)C)OS(=O)(=O)C=C1NC(=O)NC(=O)c1ccccc1 (stereo not given),> 100 µM,> 100 µM,> 100 µM,> 100 µM,–,–,–,–,–,–,–,–
CCOC(=O)CNC(=O)NC1=CS(=O)(=O)O[C@@]12[C@@H](CO[Si](C)(C)C(C)(C)C)O[C@@H](n1cc(C)c(=O)n(C)c1=O)[C@@H]2O[Si](C)(C)C(C)(C)C,> 3.2 µM,> 3.2 µM,16 µM,13 µM,–,–,–,–,–,–,–,–
Cc1cn([C@@H]2O[C@H](CO[Si](C)(C)C(C)(C)C)[C@@]3(OS(=O)(=O)C=C3NC(N)=O)[C@H]2O[Si](C)(C)C(C)(C)C)c(=O)n(C)c1=O,2 µM,> 3.2 µM,16 µM,11 µM,–,–,–,–,–,–,–,–
Nc1nc2c(ncn2COC(CO)CO)c(=O)[nH]1 [GANCICLOVIR],–,–,–,–,7.6 µg/mL,4.9 µg/mL,9.1 µg/mL,1.5 µg/mL,0.54 µg/mL,9.4 µg/mL,6 µg/mL,6.2 µg/mL
CC(=O)N[C@@H]1O[C@H](CO[Si](C)(C)C(C)(C)C)[C@@]2(OS(=O)(=O)C=C2NC(=O)NC(=O)c2ccccc2)[C@H]1O[Si](C)(C)C(C)(C)C,> 20 µM,> 20 µM,100 µM,> 100 µM,–,–,–,–,–,–,–,–
Nc1nc2c(ncn2COCCO)c(=O)[nH]1 [ACYCLOVIR],–,–,–,–,4.8 µg/mL,12 µg/mL,7.9 µg/mL,173 µg/mL,130 µg/mL,91 µg/mL,7.7 µg/mL,22 µg/mL
Cc1cn([C@@H]2O[C@H](COC(=O)c3ccccc3)[C@@]3(OS(=O)(=O)C=C3NC(=O)NC(=O)c3ccccc3)[C@H]2O)c(=O)n(C)c1=O,> 100 µM,> 100 µM,> 100 µM,> 100 µM,–,–,–,–,–,–,–,–
Cc1cn([C@@H]2O[C@H](CO[Si](C)(C)C(C)(C)C)[C@@]3(OS(=O)(=O)C=C3NC(=O)NC(=O)c3ccccc3)[C@H]2O)c(=O)n(C)c1=O,> 100 µM,> 100 µM,> 100 µM,22 µM,–,–,–,–,–,–,–,–
Cc1cn([C@@H]2O[C@H](CO[Si](C(C)C)(C(C)C)C(C)C)[C@@]3(OS(=O)(=O)C=C3NC(=O)NC(=O)c3ccccc3)[C@H]2O[Si](C)(C)C(C)(C)C)c(=O)n(C)c1=O,4.2 µM,6.3 µM,≥ 100 µM,> 100 µM,–,–,–,–,–,–,–,–
CCNC(=O)NC1=CS(=O)(=O)O[C@@]12[C@@H](CO[Si](C)(C)C(C)(C)C)O[C@@H](n1cc(C)c(=O)n(C)c1=O)[C@@H]2O[Si](C)(C)C(C)(C)C,2 µM,1.8 µM,≥ 3.2 µM,10 µM,–,–,–,–,–,–,–,–
Nc1ccn(C[C@@H](CO)OCP(=O)(O)O)c(=O)n1.O.O [CIDOFOVIR],–,–,–,–,0.59 µg/mL,2.2 µg/mL,3.1 µg/mL,0.1 µg/mL,0.069 µg/mL,0.49 µg/mL,0.79 µg/mL,0.62 µg/mL
Nc1ncnc2c1ncn2CCOCP(=O)(O)O [ADEFOVIR],–,–,–,–,5.8 µg/mL,18 µg/mL,9.1 µg/mL,128 µg/mL,137 µg/mL,90 µg/mL,20 µg/mL,42 µg/mL
Cc1cn([C@@H]2O[C@H](COC(=O)c3ccccc3)[C@@]3(OS(=O)(=O)C=C3NC(=O)NC(=O)c3ccccc3)[C@H]2O[Si](C)(C)C(C)(C)C)c(=O)n(C)c1=O,2.2 µM,2.2 µM,≥ 5 µM,100 µM,–,–,–,–,–,–,–,–
Cc1cn([C@@H]2O[C@H](CO[Si](C)(C)C(C)(C)C)[C@@]3(OS(=O)(=O)C=C3NC(=O)Nc3ccccc3)[C@H]2O[Si](C)(C)C(C)(C)C)c(=O)n(C)c1=O,0.38 µM,≥ 0.14 µM,1.4 µM,1.3 µM,–,–,–,–,–,–,–,–
Cc1cn([C@@H]2O[C@H](CO[Si](C)(C)C(C)(C)C)[C@@]3(OS(=O)(=O)C=C3NC(=O)NC(=O)c3ccccc3)[C@H]2O[Si](C)(C)C(C)(C)C(C)C)c(=O)n(C)c1=O,3.9 µM,12.1 µM,≥ 100 µM,≥ 100 µM,–,–,–,–,–,–,–,–
Cc1cn([C@@H]2O[C@H](COCc3ccccc3)[C@@]3(OS(=O)(=O)C=C3NC(=O)NC(=O)c3ccccc3)[C@H]2O[Si](C)(C)C(C)(C)C)c(=O)n(C)c1=O,> 50 µM,> 50 µM,> 50 µM,> 50 µM,–,–,–,–,–,–,–,–
Cc1cn([C@@H]2O[C@H](CO[Si](C)(C)C(C)(C)C)[C@@]3(OS(=O)(=O)C=C3NC(=O)N(C(=O)Nc3ccccc3)c3ccccc3)[C@H]2O[Si](C)(C)C(C)(C)C)c(=O)n(C)c1=O,> 10 µM,15 µM,46 µM,13 µM,–,–,–,–,–,–,–,–
